# Compounds with a hit are over-represented: about 11% of the library has one in this group of screens.
# SF1 activator: activators of human SF-1, primary screen, cell-based, CHO-K1, Gal4-SF-1 LBD, luciferase luminescence; Steroidogenic factor 1 (Homo sapiens), Q13285; CHO-K1 Gal4-SF-1 LBD luciferase reporter; % increase over DMSO SF-1-specific signal; activation, % at 10 µM; 1.9% of 65,000 active; AID 522, 2006;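 active means activation above the mean activation of all tested compounds plus 3 SD, cut at about 50% in these data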
#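 Material: Transient Gal4-SF-1 LBD reporter, CHO-K1 | Input: 4,000 cells/well | Dosing: One dose, 10 µM compound, 1% DMSO | Incubation: 20 h compound treatment, 37 °C | Detection: SteadyLite luciferase luminescence | Evaluation: Percent activation relative to DMSO median and mock-transfected background | Benchmarks: DMSO-treated SF-1-transfected cells as negative, DMSO-treated mock-transfected cells lacking SF-1 as background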
# D1 mod: D1 CRE-luciferase signal change, two-sided – cell-based, HEK293 D1, dopamine EC30, D1 allosteric modulator project, primary screen | D(1A) dopamine receptor (Homo sapiens), P21728 | dopamine EC30 potentiation; actives deviate in either direction | B-score at 10 µM | 5.9% of 58,000 active | AID 641, 2007;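 active means luminescence count or its row- and column-corrected plate score outside the 99.7% band of the plate's sample wells, on either side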
# Target sequence (P21728 whole entry, looked up): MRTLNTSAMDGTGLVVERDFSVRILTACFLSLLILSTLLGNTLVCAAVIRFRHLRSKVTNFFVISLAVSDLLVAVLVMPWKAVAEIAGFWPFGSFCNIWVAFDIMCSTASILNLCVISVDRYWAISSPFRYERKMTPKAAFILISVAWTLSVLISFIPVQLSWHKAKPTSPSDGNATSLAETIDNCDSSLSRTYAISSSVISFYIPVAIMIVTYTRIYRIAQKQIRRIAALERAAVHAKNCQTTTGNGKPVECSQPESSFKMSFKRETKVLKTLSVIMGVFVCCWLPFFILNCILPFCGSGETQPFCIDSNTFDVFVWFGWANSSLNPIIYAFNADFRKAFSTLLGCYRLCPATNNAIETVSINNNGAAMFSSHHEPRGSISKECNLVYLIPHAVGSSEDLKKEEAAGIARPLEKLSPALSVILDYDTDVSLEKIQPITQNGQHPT
# Htt clearance: clearance of mutant huntingtin inclusions, primary screen, imaging, HeLa Exon1htt(103Q)mCFP, confocal imaging; aggregate imaging; zero = plate's median compound well; inhibition, % at 1.5 µM; 0.42% of 47,000 active;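 active means inhibition of aggregate fluorescence above about 70%, also judged a hit by eye on the cell image, limit read from the data, passing the limit was not always enough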;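 further: cells exposed to compound for three days before fixation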
# M1 ag: M1 muscarinic receptor agonists, primary screen, CHO-M1 cells, Fluo-4 calcium, agonist mode | AID 626, 2007 | Fluo-4 calcium fluorescence; hits give high values | Muscarinic acetylcholine receptor M1 | 3% of 64,000 active | B-score at 10 µM;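 active means fluorescence rise, raw or as B-score row- and column-corrected plate score, outside the 99.7% band of its plate's samples, either direction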
# M1 antagonist: antagonists of rat M1 muscarinic receptor | Muscarinic acetylcholine receptor M1 (Rattus norvegicus), P08482 | CHO-M1 cells, Fluo-4 calcium, ACh EC80 antagonist mode; hits give low values | B-score at 10 µM | 3.4% of 64,000 active | AID 628, 2007;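 active means calcium fluorescence response, raw or row-and-column corrected B-score, differing from the plate sample mean either way at a set confidence level, mostly lower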
# RORA act: activators of orphan receptor RORA, primary screen, cell-based, luminescence. CHO-K1 Gal4-RORA LBD luciferase reporter; percent increase over mock-subtracted basal signal. activation, % at 10 µM. 1.5% of 65,000 active. AID 560, 2006;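 active means activation above the mean of all tested compounds plus 3 SD, cut at about 49% in these data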;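 further: 0% = DMSO-treated RORA cells and 100% = added signal equal to DMSO minus mock-transfected cells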
# An asterisk follows results filed as active; i = inactive; / = no result given.
SMILES,SF1 activator,D1 mod,Htt clearance,M1 ag,M1 antagonist,RORA act
O=S(=O)(Cc1nc2ccccc2s1)c1ccccc1,110*,/,/,/,/,50*
O=S(=O)(NCCc1ccccc1F)c1cccc(S(=O)(=O)N2CCOCC2)c1,-19,-0.74,1,-1.2,-0.32,-14
CCN(CC)c1nc(N)nc(N(c2ccccc2)c2ccccc2)n1,/,/,10,/,/,/
CC(=O)Nc1ccc2oc(-c3cc(F)c(F)cc3Cl)nc2c1,53*,-2.5,-48,-0.21,-0.22,52*
CCOc1cc(S(=O)(=O)N2CCN(CC)CC2)ccc1Cl,-8,0.47,11,1.6,0.12,-26
CCc1ccc2nc(N3CCN(C)CC3)c(C#N)cc2c1,7,-4.9*,-35,-0.13,0.063,1
Cc1ccc(-c2cc(-c3ccccc3)c3c(N)c(S(C)(=O)=O)sc3n2)cc1,/,/,66,/,/,/
COc1cc2c(cc1NC(=O)c1ccc3c(c1)OCO3)oc1ccccc12,54*,-0.012,-42,0.44,-0.05,17
Cc1occc1-c1nnc(SCC(=O)N2CCCc3ccccc32)n1Cc1ccco1,-12,-2.6*,/,0.66,-0.089,-4
CC(=O)C1=C(C)NC(C)=C(C(C)=O)C1c1ccc(-c2ccccc2Cl)o1,31,-1.2,17,0.74,0.0058,2
CC(C)NC(=O)c1c2c(nc3ccccc13)CCCC2,/,/,14,/,/,/
CCn1ncc(C2=NOC(C(=O)NCc3ccc(OC)cc3)C2)c1C (centres undefined),24,0.018,/,-0.51,-0.041,13
C#CCn1c(=NC(=O)c2cccs2)sc2cccc(OC)c21,76*,-0.21,/,0.036,-0.24,79*
Clc1cc(Cl)c2nc(N3CCCCC3)sc2c1,61*,-0.23,13,0.48,-0.085,24
COC(=O)c1ccc(CN2C(=O)NC3(CCCCC3C)C2=O)o1 (centres undefined),7,/,/,-0.27,0.35,4
O=C1C(c2ccncc2)=C(O)c2ccccc21,8,-2.5*,-43,-0.87,-0.28,8
COC(=O)c1ccc(-c2nc3ccc(C)cc3o2)cc1,46,-0.55,i,0.019,-0.54,68*
CC1CCN(c2nc3ccccc3nc2C(C#N)S(=O)(=O)c2ccccc2)CC1 (centres undefined),3,/,/,3.8*,0.52,7
CCOc1ncccc1C(=O)OCC(=O)NCCc1ccc(OC)cc1,5,0.02,/,0.83,0.41,-15
COC(=O)c1ccc(Nc2ncnc3c2cnn3-c2cccc(C)c2)cc1,1,/,/,-0.28,0.055,1
Cc1nc2cc(Nc3nnc(-c4ccccc4)c4ccccc34)ccc2n1C,/,/,-95,/,/,/
O=C(O)C1CCCN1C(=O)Oc1ccccc1 (centres undefined),-25,-2.6*,33,-0.81,0.074,-13
COc1ccc(-c2nnc(SCc3ccccc3)n2N)cc1,66*,-0.1,-43,-0.88,0.34,39
COC(=O)COC(=O)CC(CC(N)=O)c1ccccc1 (centres undefined),-13,0.36,-89,0.38,0.079,-11
O=S(=O)(N1CCOCC1)n1nnc2ccccc21,6,0.34,24,0.75,0.95,2
SMILES,SF1 activator,D1 mod,Htt clearance,M1 ag,M1 antagonist,RORA act
S=C(NN=C(C1CC1)C1CC1)Nc1ccccc1,/,/,-3,/,/,/
COc1ccc(OC)c(NC(=O)C2C3C=CC(C3)C2C(=O)NCc2ccccn2)c1 (centres undefined),11,0.53,/,-1.1,0.13,13
O=C(COc1ccc(Cl)cc1Cl)Nc1ccccn1,19,-4.5*,-2,-0.89,-0.19,13
O=C(NC1CCN(S(=O)(=O)c2ccccc2)CC1)C1CCCCC1,/,/,-48,/,/,/
COC(=O)COC(=O)c1ccc(Oc2nc(OC)nc(N(C)C)n2)cc1,10,-0.14,10,-0.73,-0.0064,-14
COc1cc2c(cc1OC)C(c1cc3cc4c(cc3[nH]c1=O)OCO4)N(C(=O)C(C)C)CC2 (centres undefined),/,/,84*,/,/,/
COc1ccc(-c2noc(N(C)CC(=O)Nc3cccc(C(F)(F)F)c3)n2)cc1,44,/,/,-0.88,-0.15,52*
O=c1oc2c3c4c(cc2cc1-c1nc2ccccc2[nH]1)CCCN4CCC3,44,-2.7*,/,338*,-15*,52*

# Screening data: PubChem, several laboratories
